Assay results: ChEMBL document CHEMBL1629418, “Spiroimidazolidinone NPC1L1 inhibitors. Part 2: structure-activity studies and in vivo efficacy” (Bioorg Med Chem Lett, 2010)
Values belong to the compound of their own block, whether it stands above or below them.

Tests used:
[1] = tested on: Mus musculus; assay: Inhibition of cholesterol-absorption in mouse at 10 mg/kg, po; format: functional
Summary of the method: (§1)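 Male C57BL/6 mice received compound orally as a suspension in 0.2 mL of 0.25% methocel. After 30 min, mice were given 0.2 mL oral [3H]cholesterol in IntraLipid. Mice were euthanized at 1.5 h or 5 h. Plasma [3H]cholesterol was counted from cardiac-puncture blood; liver was saponified for [3H]cholesterol. Six data points per dose were averaged; % inhibition reported.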

[2] = tested on: Mus musculus; assay: Inhibition of cholesterol-absorption in mouse plasma at 100 mg/kg, po; format: functional; summary of the method: as §1
[3] = tested on: Mus musculus; assay: Inhibition of cholesterol-absorption in mouse liver at 100 mg/kg, po; format: functional; summary of the method: as §1
[4] = target: T1, NPC1-like intracellular cholesterol transporter 1 (Homo sapiens, UniProt Q9UHC9); assay: Displacement of [35S](2S,3S,4S,5R,6S)-6-(4-((2S,3R)-3-((S)-3-(4-fluorophenyl)-3-hydroxypropyl)-1-(4-(3-(methylsulfonamido)prop-1-ynyl)phenyl)-4-oxoazetidin-2-yl)phenoxy)-3,4,5-trihydroxytetrahydro-2H-pyran-2-carboxylic acid from human NCP1L1 expressed in HEK 293; format: cell-based, HEK293
T1 sequence (Q9UHC9 whole entry): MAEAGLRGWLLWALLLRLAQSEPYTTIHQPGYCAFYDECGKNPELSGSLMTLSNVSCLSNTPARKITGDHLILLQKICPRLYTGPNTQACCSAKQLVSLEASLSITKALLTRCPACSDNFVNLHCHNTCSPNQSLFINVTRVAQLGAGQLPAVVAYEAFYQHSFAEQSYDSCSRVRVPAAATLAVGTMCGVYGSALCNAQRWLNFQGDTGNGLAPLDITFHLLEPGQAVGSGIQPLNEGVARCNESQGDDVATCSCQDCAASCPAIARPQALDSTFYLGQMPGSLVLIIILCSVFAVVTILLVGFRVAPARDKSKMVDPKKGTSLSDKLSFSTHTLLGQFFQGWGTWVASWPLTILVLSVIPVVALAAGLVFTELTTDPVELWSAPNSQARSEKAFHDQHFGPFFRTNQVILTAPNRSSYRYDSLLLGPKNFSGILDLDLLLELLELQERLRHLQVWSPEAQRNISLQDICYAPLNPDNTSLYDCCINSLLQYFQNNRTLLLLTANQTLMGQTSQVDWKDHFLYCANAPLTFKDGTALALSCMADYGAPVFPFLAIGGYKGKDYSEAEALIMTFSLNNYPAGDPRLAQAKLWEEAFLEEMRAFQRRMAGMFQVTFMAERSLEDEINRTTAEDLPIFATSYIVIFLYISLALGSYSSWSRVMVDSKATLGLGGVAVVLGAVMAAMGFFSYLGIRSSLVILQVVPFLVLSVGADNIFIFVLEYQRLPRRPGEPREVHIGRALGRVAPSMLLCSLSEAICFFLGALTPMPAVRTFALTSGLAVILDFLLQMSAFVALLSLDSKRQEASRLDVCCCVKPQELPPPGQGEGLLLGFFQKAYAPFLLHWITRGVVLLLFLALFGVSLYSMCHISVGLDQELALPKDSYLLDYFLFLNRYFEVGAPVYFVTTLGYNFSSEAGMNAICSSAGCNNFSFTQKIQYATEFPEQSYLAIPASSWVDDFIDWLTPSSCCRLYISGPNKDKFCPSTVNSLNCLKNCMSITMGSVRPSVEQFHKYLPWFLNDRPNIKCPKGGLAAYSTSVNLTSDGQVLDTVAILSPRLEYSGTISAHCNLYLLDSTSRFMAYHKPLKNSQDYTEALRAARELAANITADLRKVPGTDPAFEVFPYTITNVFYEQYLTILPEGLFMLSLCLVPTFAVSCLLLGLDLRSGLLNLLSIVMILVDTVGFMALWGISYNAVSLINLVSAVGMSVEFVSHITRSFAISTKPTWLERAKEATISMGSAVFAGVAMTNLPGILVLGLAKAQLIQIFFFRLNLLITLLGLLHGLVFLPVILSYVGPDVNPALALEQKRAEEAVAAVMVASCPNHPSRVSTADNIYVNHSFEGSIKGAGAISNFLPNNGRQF

[5] = tested on: Mus musculus; assay: Inhibition of [3H]cholesterol absorption in C57BL/6 mouse plasma at 1 mg/kg, po after 5 hrs; format: functional; settings: C57BL/6, Plasma; summary of the method: as §1
[6] = tested on: Mus musculus; assay: Inhibition of [3H]cholesterol absorption in C57BL/6 mouse plasma at 1 mg/kg, po after 1.5 hrs; format: functional; settings: C57BL/6, Plasma; summary of the method: as §1
[7] = tested on: Mus musculus; assay: Inhibition of [3H]cholesterol absorption in C57BL/6 mouse plasma at 100 mg/kg, po after 1.5 hrs; format: functional; settings: C57BL/6, Plasma; summary of the method: as §1
[8] = tested on: Mus musculus; assay: Inhibition of [3H]cholesterol absorption in C57BL/6 mouse plasma at 100 mg/kg, po after 5 hrs; format: functional; settings: C57BL/6, Plasma; summary of the method: as §1
[9] = tested on: Mus musculus; assay: Inhibition of cholesterol-absorption in mouse plasma at 30 mg/kg, po; format: functional; summary of the method: as §1
[10] = tested on: Mus musculus; assay: Inhibition of [3H]cholesterol absorption in C57BL/6 mouse plasma at 10 mg/kg, po after 1.5 hrs; format: functional; settings: C57BL/6, Plasma; summary of the method: as §1
[11] = target: NPC1-like intracellular cholesterol transporter 1 (Mus musculus) (UniProt Q6T3U4); assay: Displacement of [35S](2S,3S,4S,5R,6S)-6-(4-((2S,3R)-3-((S)-3-(4-fluorophenyl)-3-hydroxypropyl)-1-(4-(3-(methylsulfonamido)prop-1-ynyl)phenyl)-4-oxoazetidin-2-yl)phenoxy)-3,4,5-trihydroxytetrahydro-2H-pyran-2-carboxylic acid from mouse NCP1L1 expressed in mouse brush border membrane; format: cell membranes
Chain of NPC1-like intracellular cholesterol transporter 1 (Mus musculus) (Q6T3U4 21-1333 limits assumed): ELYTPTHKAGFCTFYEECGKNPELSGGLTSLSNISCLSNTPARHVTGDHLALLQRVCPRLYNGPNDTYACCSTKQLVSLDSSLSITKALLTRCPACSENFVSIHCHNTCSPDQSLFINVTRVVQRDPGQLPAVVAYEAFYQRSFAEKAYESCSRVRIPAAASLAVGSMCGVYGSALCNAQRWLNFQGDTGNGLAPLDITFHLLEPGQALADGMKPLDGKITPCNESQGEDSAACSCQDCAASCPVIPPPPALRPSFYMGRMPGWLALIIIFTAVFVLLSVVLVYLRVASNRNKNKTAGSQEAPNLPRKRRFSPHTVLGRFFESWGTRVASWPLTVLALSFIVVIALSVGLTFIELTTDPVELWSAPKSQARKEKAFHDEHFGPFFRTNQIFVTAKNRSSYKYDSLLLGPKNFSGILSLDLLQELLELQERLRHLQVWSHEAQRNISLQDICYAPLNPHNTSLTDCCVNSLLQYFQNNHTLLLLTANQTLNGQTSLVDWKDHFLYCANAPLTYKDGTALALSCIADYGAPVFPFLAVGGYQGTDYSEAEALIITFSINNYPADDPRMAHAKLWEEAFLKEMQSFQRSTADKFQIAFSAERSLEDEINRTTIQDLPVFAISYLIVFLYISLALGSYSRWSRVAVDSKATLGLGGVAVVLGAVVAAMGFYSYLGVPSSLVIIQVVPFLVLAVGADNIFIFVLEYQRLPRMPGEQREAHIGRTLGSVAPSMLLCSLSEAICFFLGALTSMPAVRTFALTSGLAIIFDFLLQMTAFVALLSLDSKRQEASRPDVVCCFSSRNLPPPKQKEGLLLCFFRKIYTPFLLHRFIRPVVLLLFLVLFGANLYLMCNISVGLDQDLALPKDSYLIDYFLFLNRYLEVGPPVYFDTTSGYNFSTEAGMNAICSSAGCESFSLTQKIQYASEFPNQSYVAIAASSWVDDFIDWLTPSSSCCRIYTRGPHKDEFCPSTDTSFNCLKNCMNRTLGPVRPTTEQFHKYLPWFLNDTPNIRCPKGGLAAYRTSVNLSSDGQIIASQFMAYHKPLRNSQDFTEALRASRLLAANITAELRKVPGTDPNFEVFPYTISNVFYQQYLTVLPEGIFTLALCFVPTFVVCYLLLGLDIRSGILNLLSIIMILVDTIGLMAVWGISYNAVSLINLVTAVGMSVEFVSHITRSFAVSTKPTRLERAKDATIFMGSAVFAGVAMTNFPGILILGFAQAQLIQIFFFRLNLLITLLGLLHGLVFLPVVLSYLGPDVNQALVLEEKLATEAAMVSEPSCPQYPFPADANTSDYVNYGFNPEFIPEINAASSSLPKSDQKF

[12] = tested on: Mus musculus; assay: Inhibition of [3H]cholesterol absorption in C57BL/6 mouse plasma at 30 mg/kg, po after 1.5 hrs; format: functional; settings: C57BL/6, Plasma; summary of the method: as §1
[13] = tested on: Mus musculus; assay: Inhibition of cholesterol-absorption in mouse plasma at 10 mg/kg, po; format: functional; summary of the method: as §1
[14] = target: T2, NPC1-like intracellular cholesterol transporter 1 (Homo sapiens) (UniProt Q9UHC9); assay: Binding affinity to human NPC1L1
T2 sequence (whole entry): T1 sequence (Q9UHC9 whole entry)

Compound: COC(=O)CCCNC(=O)CN1CN(c2ccccc2)C2(CCN(C(=O)c3ccc(C(C)(C)C)cc3)CC2)C1=O
inhibition in vivo at 10 mg/kg [1]: 35%

Compound: CS(=O)(=O)NCCCNC(=O)CN1CN(c2ccccc2)C2(CCN(C(=O)c3ccc(C4CCCCC4)cc3)CC2)C1=O
inhibition in vivo at 100 mg/kg [2]: < 5%
inhibition in vivo at 100 mg/kg [3]: < 5%
IC50 [4]: 2.5 µM
inhibition in vivo at 10 mg/kg [1]: 42%

Compound: O=C1[C@H](CC[C@H](O)c2ccc(F)cc2)[C@@H](c2ccc(O)cc2)N1c1ccc(F)cc1 [EZETIMIBE]
inhibition in vivo at 1 mg/kg [5]: 90%
inhibition in vivo at 1 mg/kg [6]: 7%

Compound: CCc1nn(CC)c(C2CCN(C(=O)CN3CN(c4ccccc4)C4(CCN(C(=O)c5ccc(C(C)(C)C)cc5)CC4)C3=O)CC2)c1C
inhibition in vivo at 100 mg/kg [2]: 62%
inhibition in vivo at 100 mg/kg [7]: 62%
inhibition in vivo at 100 mg/kg [8]: 67%
inhibition in vivo at 30 mg/kg [9]: 48%
IC50 [4]: 2.5 µM
inhibition in vivo at 10 mg/kg [10]: 35%
IC50 [11]: 40 µM
inhibition in vivo at 30 mg/kg [12]: 48%
inhibition in vivo at 10 mg/kg [13]: 35%

Compound: CC(C)(C)OC(=O)NCCCCNC(=O)CN1CN(c2ccccc2)C2(CCN(C(=O)c3ccc(C(C)(C)C)cc3)CC2)C1=O
inhibition in vivo at 10 mg/kg [1]: 7%

Compound: CC1(C)CC(OC(=O)CN2CN(c3ccccc3)C3(CCN(C(=O)c4ccc(C5CCCCC5)cc4)CC3)C2=O)CC(C)(C)N1
IC50 [4]: 0.6 µM

Compound: CCc1nn(CC)c(C2CCN(C(=O)CN3CN(c4ccccc4)C4(CCN(C(=O)c5ccc(C(C)(C)C)cc5)CC4)C3=O)CC2)c1CC
IC50 [4]: 4.6 µM

Compound: CC1(C)CC(OC(=O)CN2CN(c3ccccc3)C3(CCN(C(=O)c4ccc(C(C)(C)C)cc4)CC3)C2=O)CC(C)(C)N1
IC50 [4]: 1.3 µM

Compound: CCN(CC)C(=O)C1CCCN(C(=O)CN2CN(c3ccccc3)C3(CCN(C(=O)c4ccc(C(C)(C)C)cc4)CC3)C2=O)C1 (configuration not stated)
IC50 [4]: 8.7 µM

Compound: CC(C)(C)OC(=O)N1CCN(C(=O)CN2CN(c3ccccc3)C3(CCN(C(=O)c4ccc(C(C)(C)C)cc4)CC3)C2=O)CC1
IC50 [4]: 1 µM
IC50 [11]: 49 µM

Compound: COC(=O)CCNC(=O)CN1CN(c2ccccc2)C2(CCN(C(=O)c3ccc(C(C)(C)C)cc3)CC2)C1=O
inhibition in vivo at 10 mg/kg [1]: 44%

Continued, in another order:

IC50 [4]: 14 µM
Compound: O=C(CN1CN(c2ccccc2)C2(CCN(C(=O)c3ccc(C4CCCCC4)cc3)CC2)C1=O)NCCCO
inhibition in vivo at 100 mg/kg [2]: 43%
inhibition in vivo at 100 mg/kg [3]: 70%
inhibition in vivo at 10 mg/kg [1]: 42%

IC50 [4]: 1.7 µM
Compound: O=C(CN1CN(c2ccccc2)C2(CCN(C(=O)c3ccc(C4CCCCC4)cc3)CC2)C1=O)NCCCCO
inhibition in vivo at 10 mg/kg [1]: 52%

IC50 [4]: 4.8 µM
IC50 [11]: 19 µM
Compound: O=C(CN1CN(c2ccccc2)C2(CCN(C(=O)c3ccc(C4CCCCC4)cc3)CC2)C1=O)N1CCN(C(=O)c2ccccc2)CC1
inhibition in vivo at 100 mg/kg [2]: 52%
inhibition in vivo at 100 mg/kg [3]: 46%

IC50 [4]: 3.5 µM
IC50 [11]: 49 µM
Compound: CC(C)(C)OC(=O)N1CCN(C(=O)CN2CN(c3ccccc3)C3(CCN(C(=O)c4ccc(C5CCCCC5)cc4)CC3)C2=O)CC1
inhibition in vivo at 100 mg/kg [2]: 4.5%
inhibition in vivo at 100 mg/kg [3]: 58%

Activity [14]: 2.5 µM
Compound: CC(C)(C)c1ccc(C(=O)N2CCC3(CC2)C(=O)N(CC(=O)N2CCCCC2)CN3c2ccccc2)cc1

IC50 [4]: 3.3 µM
Compound: CCN(CC)C(=O)C1CCCN(C(=O)CN2CN(c3ccccc3)C3(CCN(C(=O)c4ccc(C5CCCCC5)cc4)CC3)C2=O)C1 (configuration not stated)

IC50 [4]: 0.9 µM
Compound: CCOC(=O)C1CCN(C(=O)CN2CN(c3ccccc3)C3(CCN(C(=O)c4ccc(C5CCCCC5)cc4)CC3)C2=O)CC1

IC50 [4]: 3.1 µM
Compound: NC(=O)C1CCCN(C(=O)CN2CN(c3ccccc3)C3(CCN(C(=O)c4ccc(C5CCCCC5)cc4)CC3)C2=O)C1 (configuration not stated)

IC50 [4]: 4.7 µM
Compound: CC(C)(C)c1ccc(C(=O)N2CCC3(CC2)C(=O)N(CC(=O)N2CCC(O)CC2)CN3c2ccccc2)cc1

IC50 [4]: 2.6 µM
Compound: CC(C)(C)c1ccc(C(=O)N2CCC3(CC2)C(=O)N(CC(=O)N2CCC(CCO)CC2)CN3c2ccccc2)cc1

IC50 [4]: 2.5 µM
Compound: CC(C)(C)OC(=O)NCC1CCN(C(=O)CN2CN(c3ccccc3)C3(CCN(C(=O)c4ccc(C5CCCCC5)cc4)CC3)C2=O)CC1

IC50 [4]: 26.5 µM
Compound: NCCNC(=O)CN1CN(c2ccccc2)C2(CCN(C(=O)c3ccc(C4CCCCC4)cc3)CC2)C1=O

IC50 [4]: 4.2 µM
Compound: CCOC(=O)C1CCCN(C(=O)CN2CN(c3ccccc3)C3(CCN(C(=O)c4ccc(C5CCCCC5)cc4)CC3)C2=O)C1 (configuration not stated)
